From ChEMBL document CHEMBL2203231, “Nitric oxide donor doxorubicins accumulate into Doxorubicin-resistant human colon cancer cells inducing cytotoxicity” (ACS Med Chem Lett, 2011) come the findings set out here.

Series [1] addresses T1, ATP-binding cassette sub-family C member 3 (Homo sapiens, UniProt O15438). The series is described as follows: Inhibition of MRP3-mediated drug resistance in doxorubicin-resistant human HT-29 cells assessed as increase in extracellular LDH level at 5 uM after 24 hrs by spectrofluorometric analysis. Particulars: ht-29, 24 h. It is filed as cell-based. The method in brief:
(§1)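 HT29-dx cells were incubated for 24 h with 5 μM compound, alone or with 100 μM PTIO or 10 μL/mL packed red blood cells as NO scavengers. Readouts were intracellular drug content, extracellular LDH activity and nitrite in the culture supernatant. Measured in duplicate, n = 3.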

Series [2] has as its target ATP-dependent translocase ABCB1 (Homo sapiens, UniProt P08183). The series is described as follows: Inhibition of P-gp in doxorubicin-resistant human HT-29 cells at 5 umol/L incubated for 24 hrs followed by compound wash out measured after 20 mins by Rhodamine 123 staining-based flow cytometry. Particulars: ht-29, 24 h, 5 µM. The class given is cell-based. For orientation: A flow cytometer gives signals particle by particle.

In series [3] the target is T1, ATP-binding cassette sub-family C member 3. Kind of series: Inhibition of MRP3-mediated drug resistance in doxorubicin-resistant human HT-29 cells assessed as increase in doxorubicin accumulation at 5 umol/L co-administered with doxorubicin after 24 hrs by spectrofluorometric analysis. It is filed as cell-based. Particulars: ht-29, 24 h, 5 µM.
The target is the same in series [4]. Kind of series: Inhibition of MRP3-mediated drug resistance in doxorubicin-resistant human HT-29 cells assessed as increase in doxorubicin accumulation at 5 umol/L incubated for 24 hrs followed by compound wash out measured 24 hrs post doxorubicin administration by spectrofluorometric analysis. Particulars: ht-29, 24 h, 5 µM. The class given is cell-based.
Series [5] shares this target. The series is described as follows: Inhibition of MRP3 in doxorubicin-resistant human HT-29 cells assessed as nitration of tyrosine residues at 5 uM after 24 hrs by Western blot analysis. The class given is cell-based. Particulars: ht-29, 24 h. The method in brief:
(§2)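 HT29-dx cells were treated for 24 h with 5 μM compound and lysed. Whole lysate was immunoprecipitated with a polyclonal anti-nitrotyrosine antibody, then Western blotted with anti-P-gp or anti-MRP3 antibody. Total transporter levels were checked before immunoprecipitation, with GAPDH as loading control. Representative of three experiments.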
(Immunoblotting shows a protein as a band on a membrane.)

For series [6], the system named is HT-29. The series is described as follows: Induction of nitrite production in doxorubicin-resistant human HT-29 cells at 5 uM after 1 to 24 hrs by Griess method. It is filed as functional, cell-based. The method, boiled down: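 In a time-course run, HT29-dx cells were exposed to 5 μM compound. Nitrite in the medium was measured by the Griess reaction at times between 1 and 24 h.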
A general note: Griess reagent forms a coloured azo dye with nitrite.

Series [7] addresses T1, ATP-binding cassette sub-family C member 3. The series is described as follows: Inhibition of MRP3-mediated drug resistance in doxorubicin-resistant human HT-29 cells assessed as increase in drug accumulation at 5 uM after 1 to 24 hrs by spectrofluorometric analysis. It is filed as cell-based. Particulars: ht-29, 5 µM. The method in brief:
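Time course in HT29-dx cells with 5 μM drug over 1–24 h. Intracellular content was read by spectrofluorimetry of cell lysates.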

Series [8] has the same target. The series is described as follows: Inhibition of MRP3-mediated drug resistance in doxorubicin-resistant human HT-29 cells assessed as increase in drug accumulation at 25 uM after 24 hrs by spectrofluorometric analysis. It is filed as cell-based. Particulars: ht-29, 24 h. The method in brief: (§3)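 HT29-dx cells in RPMI 1640 were incubated for 24 h with 0.5, 1, 2.5, 5 or 25 μM drug, then lysed. Intracellular drug was measured spectrofluorimetrically (excitation 475 nm, emission 553 nm). Data are means ± SD (n = 3) versus untreated cells.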

The target is the same in series [9]. The series is described as follows: Inhibition of MRP3-mediated drug resistance in doxorubicin-resistant human HT-29 cells assessed as increase in drug accumulation at 0.5 to 5 uM after 24 hrs by spectrofluorometric analysis. Particulars: ht-29, 24 h. It is filed as cell-based. The method in brief:
as §3

The test system of series [10] is HT-29. The series is described as follows: Inhibition of P-gp in doxorubicin-resistant human HT-29 cells assessed as nitration of tyrosine residues at 5 uM after 24 hrs by Western blot analysis. It is filed as cell-based. The method in brief: as §2
Series [11] concerns HT-29. The series is described as follows: Induction of nitrite production in doxorubicin-resistant human HT-29 cells at 5 uM by Griess method. It is filed as functional, cell-based. Particulars: TDE = time-dependent effect. The method, boiled down: as §1
The test system of series [12] is HT-29. Kind of series: Induction of nitrite production in doxorubicin-resistant human HT-29 cells after 24 hrs by Griess method. The class given is functional, cell-based. The method, boiled down: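 HT29-dx cell monolayers were incubated for 24 h with 0.5, 1, 2.5, 5 or 25 μM compound. Nitrite in the culture medium was quantified by the Griess reaction. Data are means ± SD (n = 3) versus untreated cells.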

Series [13] addresses T1, ATP-binding cassette sub-family C member 3. Kind of series: Inhibition of MRP3-mediated drug resistance in doxorubicin-resistant human HT-29 cells assessed as increase in extracellular LDH level at 5 uM after 24 hrs by spectrofluorometric analysis in presence of nitric oxide scavenger PTIO and RBCs. The class given is cell-based. Conditions: ht-29, 24 h. The method, boiled down: as §1

Series [14] shares this target. Kind of series: Inhibition of MRP3-mediated drug resistance in doxorubicin-resistant human HT-29 cells assessed as increase in doxorubicin accumulation at 5 uM by spectrofluorometric analysis. It is filed as cell-based. Particulars: ht-29, 5 µM, TDE = time-dependent effect.
Series [15] has the same target. The series is described as follows: Inhibition of MRP3-mediated drug resistance in doxorubicin-resistant human HT-29 cells assessed as increase in doxorubicin accumulation at 5 uM after 24 hrs by spectrofluorometric analysis in presence of nitric oxide scavenger PTIO and RBCs. It is filed as cell-based. Particulars: ht-29, 24 h. The method in brief: as §1
Series [16] has the same target. Kind of series: Inhibition of MRP3-mediated drug resistance in doxorubicin-resistant human HT-29 cells assessed as increase in doxorubicin accumulation after 24 hrs by spectrofluorometric analysis. Particulars: ht-29, 24 h. The class given is cell-based.

The source made the active and inactive calls. The rule behind the calls is not given here.

T1 sequence (O15438 whole entry): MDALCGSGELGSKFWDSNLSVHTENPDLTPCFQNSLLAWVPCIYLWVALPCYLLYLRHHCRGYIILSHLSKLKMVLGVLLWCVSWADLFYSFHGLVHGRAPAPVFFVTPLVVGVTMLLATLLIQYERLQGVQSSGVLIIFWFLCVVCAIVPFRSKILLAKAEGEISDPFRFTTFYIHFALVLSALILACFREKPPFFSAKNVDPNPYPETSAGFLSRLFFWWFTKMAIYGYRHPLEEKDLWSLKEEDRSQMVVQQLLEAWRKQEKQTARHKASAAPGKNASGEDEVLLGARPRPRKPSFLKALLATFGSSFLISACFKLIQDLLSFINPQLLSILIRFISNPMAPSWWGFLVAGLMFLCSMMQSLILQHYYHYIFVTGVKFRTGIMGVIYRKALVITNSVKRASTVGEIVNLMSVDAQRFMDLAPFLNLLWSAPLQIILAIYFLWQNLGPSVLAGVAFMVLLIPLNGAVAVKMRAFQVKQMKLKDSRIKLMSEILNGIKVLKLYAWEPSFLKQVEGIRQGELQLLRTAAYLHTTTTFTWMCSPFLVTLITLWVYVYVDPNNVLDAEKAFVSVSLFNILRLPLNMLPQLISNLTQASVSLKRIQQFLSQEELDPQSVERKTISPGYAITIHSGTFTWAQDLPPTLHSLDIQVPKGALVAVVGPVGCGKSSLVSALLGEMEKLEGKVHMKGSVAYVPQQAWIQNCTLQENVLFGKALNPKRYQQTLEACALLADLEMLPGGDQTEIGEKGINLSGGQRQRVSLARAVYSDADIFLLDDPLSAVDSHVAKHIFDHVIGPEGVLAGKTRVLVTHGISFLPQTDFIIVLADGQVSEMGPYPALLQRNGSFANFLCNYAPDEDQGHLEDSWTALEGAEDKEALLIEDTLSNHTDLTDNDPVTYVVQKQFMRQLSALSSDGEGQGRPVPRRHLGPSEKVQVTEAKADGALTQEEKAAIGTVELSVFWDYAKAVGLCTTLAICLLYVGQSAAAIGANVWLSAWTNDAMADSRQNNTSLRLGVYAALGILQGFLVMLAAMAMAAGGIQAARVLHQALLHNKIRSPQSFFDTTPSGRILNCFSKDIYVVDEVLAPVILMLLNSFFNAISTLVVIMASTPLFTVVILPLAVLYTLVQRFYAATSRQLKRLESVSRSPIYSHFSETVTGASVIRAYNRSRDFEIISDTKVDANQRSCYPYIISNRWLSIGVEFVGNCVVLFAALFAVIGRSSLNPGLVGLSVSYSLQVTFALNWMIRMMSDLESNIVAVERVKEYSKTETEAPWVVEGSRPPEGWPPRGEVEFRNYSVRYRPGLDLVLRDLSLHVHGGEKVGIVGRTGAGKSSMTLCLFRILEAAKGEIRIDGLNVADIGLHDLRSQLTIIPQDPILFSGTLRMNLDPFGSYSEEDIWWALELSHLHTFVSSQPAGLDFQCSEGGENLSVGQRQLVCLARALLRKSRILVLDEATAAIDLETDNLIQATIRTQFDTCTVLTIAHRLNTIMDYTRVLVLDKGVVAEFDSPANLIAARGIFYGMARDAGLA
ATP-dependent translocase ABCB1, sequence (P08183 whole entry): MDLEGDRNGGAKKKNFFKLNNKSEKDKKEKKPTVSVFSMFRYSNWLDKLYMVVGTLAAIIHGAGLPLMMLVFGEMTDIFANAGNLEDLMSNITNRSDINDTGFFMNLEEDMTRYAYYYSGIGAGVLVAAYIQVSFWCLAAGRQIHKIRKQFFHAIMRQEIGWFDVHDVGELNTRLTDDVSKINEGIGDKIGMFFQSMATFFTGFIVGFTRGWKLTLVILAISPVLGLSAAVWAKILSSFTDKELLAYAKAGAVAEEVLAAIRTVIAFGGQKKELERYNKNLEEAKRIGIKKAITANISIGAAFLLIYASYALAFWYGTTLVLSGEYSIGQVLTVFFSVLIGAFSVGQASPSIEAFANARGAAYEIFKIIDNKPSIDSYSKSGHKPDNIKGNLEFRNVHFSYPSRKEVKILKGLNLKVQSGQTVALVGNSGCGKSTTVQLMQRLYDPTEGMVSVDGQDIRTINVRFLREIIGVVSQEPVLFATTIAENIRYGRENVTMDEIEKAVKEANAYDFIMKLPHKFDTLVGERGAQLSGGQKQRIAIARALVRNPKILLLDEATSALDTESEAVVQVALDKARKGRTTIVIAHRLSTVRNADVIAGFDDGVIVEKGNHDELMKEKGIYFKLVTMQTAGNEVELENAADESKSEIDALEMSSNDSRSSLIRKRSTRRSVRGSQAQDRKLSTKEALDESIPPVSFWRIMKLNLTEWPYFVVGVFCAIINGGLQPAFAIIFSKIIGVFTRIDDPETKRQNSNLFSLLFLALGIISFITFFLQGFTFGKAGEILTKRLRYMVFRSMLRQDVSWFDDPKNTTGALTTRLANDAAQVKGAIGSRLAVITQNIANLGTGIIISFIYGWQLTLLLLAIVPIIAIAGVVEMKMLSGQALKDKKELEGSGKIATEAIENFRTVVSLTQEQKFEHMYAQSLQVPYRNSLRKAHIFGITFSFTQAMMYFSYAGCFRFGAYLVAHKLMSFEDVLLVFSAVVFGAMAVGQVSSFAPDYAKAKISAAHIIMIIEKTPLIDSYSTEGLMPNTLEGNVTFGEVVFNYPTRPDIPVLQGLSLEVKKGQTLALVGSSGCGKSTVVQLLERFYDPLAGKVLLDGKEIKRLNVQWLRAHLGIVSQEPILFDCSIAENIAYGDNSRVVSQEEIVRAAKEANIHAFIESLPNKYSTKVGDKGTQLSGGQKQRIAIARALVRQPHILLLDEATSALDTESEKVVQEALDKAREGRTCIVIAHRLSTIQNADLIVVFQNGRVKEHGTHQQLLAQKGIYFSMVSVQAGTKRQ

As for `COC(=O)c1ccc(CC(CO[N+](=O)[O-])O[N+](=O)[O-])cc1` (stereo not drawn), in series [1], the “inhibition (INH)” value is “Not Active”.

As to `COC(=O)CCOc1no[n+]([O-])c1S(=O)(=O)c1ccccc1`, the “inhibition (INH)” value in series [2] was “Not Active”; in series [1] it was “Not Active”; in series [3], “Active”; in [4], “Active”.

As to `O=C(O)c1ccc(CC(CO[N+](=O)[O-])O[N+](=O)[O-])cc1` (stereo not drawn), in series [1], the “inhibition (INH)” value is reported as “Not Active”.

In the case of `COc1cccc2c1C(=O)c1c(O)c3c(c(O)c1C2=O)C[C@@](O)(C(=O)CO)C[C@@H]3O[C@H]1C[C@H](N)[C@H](O)[C@H](C)O1` [DOXORUBICIN], the “inhibition (INH)” value in series [5] is reported as “Not Active”; in series [7], “Not Active”; in [8], “Active”; in series [9], “Not Active”. The outcome in series [6] was inactive.

`COc1cccc2c1C(=O)c1c(O)c3c(c(O)c1C2=O)C[C@@](O)(C(=O)COC(=O)CCOc1no[n+]([O-])c1S(=O)(=O)c1ccccc1)C[C@@H]3O[C@H]1C[C@H](N)[C@H](O)[C@H](C)O1.Cl`: in series [10], the inhibition entry is “inactive”. For the same molecule, the “inhibition (INH)” value in series [5] is “Active”; in [13] it was “Not Active”; in series [1], “Active”; in series [14], “tde”; in [15], “Not Active”; in series [16], “Dose-dependent effect”. The Activity result in series [11] is “tde”; in series [12], “Dose-dependent effect”.

Take `O=C(O)CCOc1no[n+]([O-])c1S(=O)(=O)c1ccccc1`: the “inhibition (INH)” value is on record as “Not Active” in series [2], “Not Active” in [1], “Active” in [3] and “Active” in series [4].

As to `COc1cccc2c1C(=O)c1c(O)c3c(c(O)c1C2=O)C[C@@](O)(C(=O)COC(=O)c1ccc(CC(CO[N+](=O)[O-])O[N+](=O)[O-])cc1)C[C@@H]3O[C@H]1C[C@H](N)[C@H](O)[C@H](C)O1.Cl` (stereo partly drawn), the inhibition entry in series [10] was “inactive”. The “inhibition (INH)” value in series [5] is “Active”; in series [13], “Not Active”; in series [1], “Active”; in [14] it was “tde”; in series [15], “Not Active”; in [16] it was “Dose-dependent effect”. The results for the Activity result in [11] and in series [12] were “tde” and “Dose-dependent effect”, respectively.
